Data published in ChEMBL document CHEMBL1828512, “Potent, metabolically stable benzopyrimido-pyrrolo-oxazine-dione (BPO) CFTR inhibitors for polycystic kidney disease” (J Med Chem, 2011).
Values after ≈ are worked out from the molar mass of the structure shown.

Legend:
[1] = Metabolic stability of the compound in rat liver microsomes assessed as disappearance of compound after 30 mins by LC/MS analysis in presence of NADPH; format: ADME, Microsome; settings: read-out: Drug metabolism
Outline: (§1)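 Compound at 5 µM was incubated with rat liver microsomes (1 mg protein/mL) in 100 mM potassium phosphate at 37 °C, with 0 or 1 mM NADPH. Samples were chilled, extracted with ethyl acetate, dried and taken up in mobile phase. Analysis was reverse-phase C18 LC/MS on a 5–95% acetonitrile gradient with negative ion detection.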

[2] = Solubility of the compound in aqueous phosphate buffer at pH 7.4; format: physicochemical
Outline: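 Solubility was measured in aqueous phosphate buffer at pH 7.4.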

Kidney = test: Inhibition of 8-Br-cAMP-induced renal cystogenesis in mouse embryonic kidney organ culture model after 5 days by inverted microscopic analysis; format: functional, tissue-based; settings: 120 h
[3] = target: Cystic fibrosis transmembrane conductance regulator (Homo sapiens, UniProt P13569); test: Inhibition of human wild-type CFTR expressed in FRT cells coexpressing YFP-H148Q assessed as inhibition of cAMP agonist-induced iodide influx after 45 mins by fluorescence plate-reader analysis; format: functional, cell-based
Chain of Cystic fibrosis transmembrane conductance regulator (P13569 whole entry): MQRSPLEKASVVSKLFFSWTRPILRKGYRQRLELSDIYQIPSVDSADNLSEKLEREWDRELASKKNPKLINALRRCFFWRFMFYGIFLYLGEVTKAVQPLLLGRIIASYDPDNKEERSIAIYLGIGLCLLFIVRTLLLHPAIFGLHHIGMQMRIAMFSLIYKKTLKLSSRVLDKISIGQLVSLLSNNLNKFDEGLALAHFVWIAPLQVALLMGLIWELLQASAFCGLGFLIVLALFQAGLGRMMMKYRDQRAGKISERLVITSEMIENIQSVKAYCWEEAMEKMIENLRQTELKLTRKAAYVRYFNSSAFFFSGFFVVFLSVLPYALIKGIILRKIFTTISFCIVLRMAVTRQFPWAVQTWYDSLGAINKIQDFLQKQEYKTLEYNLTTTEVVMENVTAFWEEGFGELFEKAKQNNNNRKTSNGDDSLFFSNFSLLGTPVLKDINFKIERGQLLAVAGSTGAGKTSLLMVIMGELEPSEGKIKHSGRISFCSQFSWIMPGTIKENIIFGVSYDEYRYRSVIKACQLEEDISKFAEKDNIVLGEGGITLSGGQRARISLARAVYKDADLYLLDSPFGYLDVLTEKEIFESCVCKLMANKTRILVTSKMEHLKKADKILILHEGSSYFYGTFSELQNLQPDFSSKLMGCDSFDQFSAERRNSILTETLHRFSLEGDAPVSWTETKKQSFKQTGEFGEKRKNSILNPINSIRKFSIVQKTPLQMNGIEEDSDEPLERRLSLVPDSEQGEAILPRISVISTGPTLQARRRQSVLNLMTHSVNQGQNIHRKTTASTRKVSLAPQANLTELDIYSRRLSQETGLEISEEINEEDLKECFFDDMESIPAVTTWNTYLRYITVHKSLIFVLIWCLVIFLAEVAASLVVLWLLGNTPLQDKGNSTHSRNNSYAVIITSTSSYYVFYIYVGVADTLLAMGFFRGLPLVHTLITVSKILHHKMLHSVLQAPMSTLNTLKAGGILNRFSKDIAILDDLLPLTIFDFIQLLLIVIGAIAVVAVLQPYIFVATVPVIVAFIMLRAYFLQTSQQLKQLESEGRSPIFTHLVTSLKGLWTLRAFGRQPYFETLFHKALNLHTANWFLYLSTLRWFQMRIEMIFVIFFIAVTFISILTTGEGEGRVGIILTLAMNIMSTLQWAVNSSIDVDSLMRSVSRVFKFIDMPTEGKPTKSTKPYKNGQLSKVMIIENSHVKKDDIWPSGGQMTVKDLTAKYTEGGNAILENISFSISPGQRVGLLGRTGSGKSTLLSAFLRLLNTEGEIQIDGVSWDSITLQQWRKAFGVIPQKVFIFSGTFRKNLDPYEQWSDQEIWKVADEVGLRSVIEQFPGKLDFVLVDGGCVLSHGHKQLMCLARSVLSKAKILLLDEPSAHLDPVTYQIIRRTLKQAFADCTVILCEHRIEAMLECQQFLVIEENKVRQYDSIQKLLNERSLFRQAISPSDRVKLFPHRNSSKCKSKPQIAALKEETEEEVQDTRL

[4] = Solubility of the compound in albumin free saline; format: physicochemical; settings: buffer
Liver microsomes = test: Metabolic stability of the compound in rat liver microsomes assessed as disappearance of compound after 30 mins by LC/MS analysis in absence of NADPH; format: ADME, Microsome; settings: 0.5 h; outline: as §1

| IC50 [3] | Structure (SMILES) | other results |
| --- | --- | --- |
| Not Active | Cc1ccc(C2c3c4c(c(-c5ccccc5)n3-c3ccccc3N2C(=O)CCl)c(=O)n(C)c(=O)n4C)o1 (configuration not stated) | – |
| Not Active | Cc1ccc(C2c3c4c(c(-c5ccccc5)n3-c3ccccc3N2S(C)(=O)=O)c(=O)n(C)c(=O)n4C)o1 (configuration not stated) | – |
| Not Active | CC(=O)N1c2ccccc2-n2c(-c3ccccc3)c3c(=O)n(C)c(=O)n(C)c3c2C1c1ccc(C)o1 (configuration not stated) | – |

Continued, compound first:

| Structure (SMILES) | IC50 [3] | other results |
| --- | --- | --- |
| Cn1c(=O)c2c(-c3ccccc3)n3c(c2n(C)c1=O)C(c1ccc(Br)o1)Oc1ccc(C(=O)O)cc1-3 (configuration not stated) | – | metabolised at 0.5 h [1]: < 5%; solubility [2]: 17 µM (≈ 9.32 µg/mL); IC50 (Kidney): 100 nM |
| Cc1ccc(C2Nc3ccccc3-n3c(-c4ccccc4)c4c(=O)n(C)c(=O)n(C)c4c32)o1 (configuration not stated) | – | metabolised at 0.5 h [1]: 60%; solubility [4]: < 2 µM; Stability (Liver microsomes): Stable |
| Cn1c(=O)c2c(-c3ccccc3)n3c(c2n(C)c1=O)C(c1ccc(-c2ccccc2)o1)Nc1ccccc1-3 (configuration not stated) | Not Active | – |
| Cn1c(=O)c2c(-c3ccccc3)n3c(c2n(C)c1=O)C(c1cc2ccccc2o1)Nc1ccccc1-3 (configuration not stated) | Not Active | – |
| Cn1c(=O)c2c(-c3ccccc3)n3c(c2n(C)c1=O)C(c1ccc(CO)o1)Nc1ccccc1-3 (configuration not stated) | Not Active | – |
